How the values were obtained:
human iPS-IECMs [1] = assay: Determination of Fg value; format: in vitro ADME; settings: 3 μM MDZ apical, 60-minute incubation
Outline: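 Monolayers on inserts were preincubated 10 min at 37°C in HBSS with 10 mM HEPES, pH 7.4. Apical: 3 μM midazolam in HBSS; basolateral: HBSS with 0.1% DMSO. After 60 min at 37°C, both chambers and the twice-washed cells were collected into acetonitrile/ethanol (7:3) with candesartan internal standard. Midazolam and 1′-OH midazolam were quantified by UPLC-MS/MS. Fg was derived from summed metabolite across all compartments plus basolateral and cellular midazolam.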

human intestinal tissue = human intestinal tissue / human in vivo; cited from earlier work
human iPS-IECMs [2] = assay: LY permeability test across human iPS-IECMs; format: in vitro ADME; settings: Ad-LacZ- and Ad-TF-transduced cells; apical to basolateral; 60 μM LY, 70 min, 37°C

For Cc1ncc2n1-c1ccc(Cl)cc1C(c1ccccc1F)=NC2 [MDZ, midazolam], the “Fg (fraction passing the gut wall)” value (human iPS-IECMs [1]) is listed as 0.73 and the “Fg (fraction passing the gut wall)” value (human intestinal tissue) is listed as 0.57.
With LY CH Dipotassium Salt the “Lucifer yellow (LY) Papp” value (human iPS-IECMs [2]) was “approximately 0.44 ×10^–6 cm/s”.
